Reference: ChEMBL document CHEMBL1641462, “Synthesis and in vivo evaluation of ¹⁸F-fluoroethyl GF120918 and XR9576 as positron emission tomography probes for assessing the function of drug efflux transporters” (Bioorg Med Chem, 2011)
Active and inactive are the calls of the source.

Experiments:
Format in all cases: cell-based
Conditions in all cases: 7.4 M; tested as the 18F-labelled form
[1] = Increase of P-glycoprotein-mediated intracellular drug uptake expressed in human MES-SA/Dx5 cells at 7.4 MBq/ml after 120 mins by gamma counting in presence of 10 uM of GF120918
Procedure, shortened: (§1)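 MES-SA/Dx5 doxorubicin-resistant human uterine sarcoma cells grown in McCoy's 5A + 10% FCS at 37 °C, 5% CO2; monolayers (10^5 cells/well) incubated 120 min with 7.4 MBq/ml [18F]-tracer ± 10 µM inhibitor. Washed five times in cold PBS, lysed in 0.2 M NaOH, gamma counted, normalized to protein (%ICD/mg). Percent increase vs untreated cells; triplicate.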

[2] = Increase of P-glycoprotein-mediated intracellular drug uptake expressed in human MES-SA/Dx5 cells at 7.4 MBq/ml after 120 mins by gamma counting in presence of 10 uM of XR9576; procedure, shortened: as §1
[3] = Increase of P-glycoprotein-mediated intracellular drug uptake expressed in human MES-SA/Dx5 cells at 7.4 MBq/ml after 120 mins by gamma counting in presence of 10 uM of N-(4-(2-(1,2,3,4-tetrahydro-6,7-dimethoxy-2- isoquinolinyl)ethyl)phenyl)-9,10-dihydro-5-fluoroethoxy-9- oxo-4-acridine carboxamide; procedure, shortened: as §1
[4] = Increase of P-glycoprotein-mediated intracellular drug uptake expressed in human MES-SA/Dx5 cells at 7.4 MBq/ml after 120 mins by gamma counting in presence of 10 uM of quinoline-3-carboxylic acid [2-(4-{2-[7-(2-fluoroethoxy)- 6-methoxy-3,4-dihydro-1H-isoquinolin-2-yl]ethyl}phenylc arbamoyl)-4,5-dimethoxyphenyl]amide; procedure, shortened: as §1

Measured: Drug uptake

COc1cc2c(cc1OC)CN(CCc1ccc(NC(=O)c3cccc4c(=O)c5cccc(OCCF)c5[nH]c34)cc1)CC2
active: all assays above

COc1cc(NC(=O)c2cnc3ccccc3c2)c(C(=O)Nc2ccc(CCN3CCc4cc(OC)c(OCCF)cc4C3)cc2)cc1OC
active: all assays above
